Like-named read-outs stand apart in the source and are kept apart here.
How the values were obtained:
[1] = test system: primary canine T cell cancers (T cell lymphoma, TZL, T-CLL) neoplastic T lymphocytes; test: In vitro BH3 mimetics sensitivity cell kill assay, primary canine T cell cancers; format: cell-based; conditions: dog 26, multicentric large T cell lymphoma, neoplastic CD3+ nodal T cells, 24 h
[2] = test system: MDCK immortalized canine kidney cells; test: Cell viability after 24h treatment, MDCK cell line; format: cell-based, dog
Summary of the method: (§1)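 MDCK canine kidney cells were kept in DMEM with 10% FCS and penicillin/streptomycin at 37°C, 5% CO2, for at most four passages, and tested Mycoplasma-negative. As a control line they were given a BH3 mimetic at 2 nM–10 μM, with 0.001% DMSO as the negative control, for 24 h.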

[3] = test system: canine osteosarcoma cell line OSCA40; test: Cell viability after 24h treatment, OSCA40 cell line; format: cell-based, dog; conditions: OSCA40, 24h
Summary of the method: as §1, with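 “OSCA40” for “MDCK”, “osteosarcoma” for “kidney”, “α-MEM” for “DMEM”, “FCS, 10 mM L-glutamine” for “FCS”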

[4] = test system: human B‐cell acute lymphoblastic leukemia cell line RS4;11; test: Cell viability after 24h treatment, RS4; format: cell-based; conditions: RS4;11 positive control
Summary of the method: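 RS4;11 human B-ALL cells had their identity genetically confirmed and were grown in RPMI with 10% FCS and penicillin/streptomycin at 37°C, 5% CO2, for at most four passages. They were run as a control with each experiment at 1 × 10^5 cells/well in single replicates, given a BH3 mimetic at 2 nM–10 μM or 0.001% DMSO for 24 h at 37°C.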

[5] = people, 400 mg daily dosing; cited from earlier work
[6] = dogs, 20 mg/kg once a day; cited from earlier work
[7] = test system: Beagles; conditions: 2 to 20 mg/kg PO daily for up to 9 months; cited from earlier work
[8] = test system: human DLBCL (hDLBCL); conditions: single‐agent treatment; cited from earlier work

Structure (SMILES): CC1(C)CCC(c2ccc(Cl)cc2)=C(CN2CCN(c3ccc(C(=O)NS(=O)(=O)c4ccc(N[C@H](CCN5CCOCC5)CSc5ccccc5)c(S(=O)(=O)C(F)(F)F)c4)cc3)CC2)C1 [NAV, navitoclax]
- EC50 [1]: 20.8 nM
- sensitivity in vitro [2]: resistance
- sensitivity in vitro [3]: resistance

Structure (SMILES): CC1(C)CCC(CN2CCN(c3ccc(C(=O)NS(=O)(=O)c4ccc(NCC5CCOCC5)c([N+](=O)[O-])c4)c(Oc4cnc5[nH]ccc5c4)c3)CC2)=C(c2ccc(Cl)cc2)C1 [VEN, venetoclax]
- EC50 [1]: 7.9 nM
- sensitivity in vitro [2]: resistance
- sensitivity in vitro [3]: resistance
- sensitivity in vitro [4]: sensitive
- area under the curve (AUC) [5]: 31800 ng·h/mL
- area under the curve (AUC) [6]: 73600 ng·h/mL
- Other clinical toxicities [7]: grade 2 weight loss associated with hyporexia, and leukotricia
- average reduction in circulating lymphocytes [7]: 81%
- hematological finding [7]: mild anemia
- overall response rate [8]: 18%
